Measured values: ChEMBL document CHEMBL1123499, “Synthesis, saludiuretic, and antihypertensive activity of 6,7-disubstituted 1(2H)- and 3,4-dihydro-1(2H)-phthalazinones” (1986)

Experiments:
Rattus norvegicus [1] = organism: Rattus norvegicus; assay: Compound was tested for antihypertensive activity in rat after 1 hr postdose; type: functional
Procedure, shortened: (§1)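 DOCA/saline hypertensive Sprague-Dawley rats (250-350 g), six per group, given 10 mg/kg doca s.c. daily with saline until systolic BP reached 170 mmHg (usually 3-4 weeks). Oral 25 mg/kg in 5 mL/kg 1% methylcellulose. Systolic BP by tail-cuff before and 1, 4, 24 h after; drop reported as mean ± SD.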

Rattus norvegicus [2] = organism: Rattus norvegicus; assay: Compound was tested for antihypertensive activity in rat after 24 hr postdose; type: functional; procedure, shortened: as §1
Rattus norvegicus [3] = organism: Rattus norvegicus; assay: Compound was tested for antihypertensive activity in rat after 4 hr postdose; type: functional; procedure, shortened: as §1
Rattus norvegicus [4] = organism: Rattus norvegicus; assay: Diuretic activity in rats at time intervals of 0-24 hours; type: functional, Urine
Procedure, shortened: (§2)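 Male Sabra rats (170-200 g), starved 18 h, given 50 mg/kg by stomach tube in saline (25 mL/kg load), eight per compound, saline and furosemide controls run alongside. Held two per metabolic cage at 22 °C without food or water. Urine volume measured at 5 and 24 h collections.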

Rattus norvegicus [5] = organism: Rattus norvegicus; assay: Diuretic activity in rats at time intervals of 0-5 hours; type: functional, Urine; procedure, shortened: as §2
Rattus norvegicus [6] = organism: Rattus norvegicus; assay: Diuretic activity in rats at time intervals of 5-24 hours; type: functional, Urine; procedure, shortened: as §2
Rattus norvegicus [7] = organism: Rattus norvegicus; assay: Saluretic activity in rats after 5-24 hours, as sodium ion concentration in urine; type: functional
Procedure, shortened: (§3)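 Male Sabra rats (170-200 g), fasted 18 h, dosed orally 50 mg/kg in saline at 25 mL/kg, eight per compound, two per metabolic cage, no food or water. Urine collected 5 and 24 h after dosing and centrifuged. Chloride titrated with Hg(NO3)2/diphenylcarbazone after HNO3 acidification; Na+ and K+ by atomic absorption.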

Rattus norvegicus [8] = organism: Rattus norvegicus; assay: Saluretic activity in rats after 0-24 hours, as chloride ion concentration in urine; type: functional; procedure, shortened: as §3
Rattus norvegicus [9] = organism: Rattus norvegicus; assay: Saluretic activity in rats after 0-24 hours, as potassium ion concentration in urine; type: functional; procedure, shortened: as §3
Rattus norvegicus [10] = organism: Rattus norvegicus; assay: Saluretic activity in rats after 0-24 hours, as sodium ion concentration in urine; type: functional; procedure, shortened: as §3
Rattus norvegicus [11] = organism: Rattus norvegicus; assay: Saluretic activity in rats after 0-5 hours, as chloride ion concentration in urine; type: functional; procedure, shortened: as §3
Rattus norvegicus [12] = organism: Rattus norvegicus; assay: Saluretic activity in rats after 0-5 hours, as sodium ion concentration in urine; type: functional; procedure, shortened: as §3
Rattus norvegicus [13] = organism: Rattus norvegicus; assay: Saluretic activity in rats after 5-24 hours, as chloride ion concentration in urine; type: functional; procedure, shortened: as §3
Rattus norvegicus [14] = organism: Rattus norvegicus; assay: Saluretic activity in rats after 5-24 hours, as potassium ion concentration in urine; type: functional; procedure, shortened: as §3
Rattus norvegicus [15] = organism: Rattus norvegicus; assay: Saluretic activity in rats after 0-5 hours, as potassium ion concentration in urine; type: functional; procedure, shortened: as §3
Rattus norvegicus [16] = organism: Rattus norvegicus; assay: Saluretic activity in rats after 0-24 hours, as ratio of Na+/K+ ion concentration in urine; type: functional; procedure, shortened: as §3
Rattus norvegicus [17] = organism: Rattus norvegicus; assay: Saluretic activity in rats after 0-5 hours, as ratio of Na+/K+ ion concentration in urine; type: functional; procedure, shortened: as §3
Rattus norvegicus [18] = organism: Rattus norvegicus; assay: Saluretic activity in rats after 5-24 hours, as ratio of Na+/K+ ion concentration in urine; type: functional; procedure, shortened: as §3

SMILES | Decrease in blood pressure (Rattus norvegicus [1]) [mmHg] | Decrease in blood pressure (Rattus norvegicus [2]) [mmHg] | Decrease in blood pressure (Rattus norvegicus [3]) [mmHg] | Diuretic activity (Rattus norvegicus [4]) [mL] | Diuretic activity (Rattus norvegicus [5]) [mL] | Diuretic activity (Rattus norvegicus [6]) [mL] | Saluretic activity (Rattus norvegicus [7]) [m equiv kg-1] | Saluretic activity (Rattus norvegicus [8]) [m equiv kg-1] | Saluretic activity (Rattus norvegicus [9]) [m equiv kg-1] | Saluretic activity (Rattus norvegicus [10]) [m equiv kg-1] | Saluretic activity (Rattus norvegicus [11]) [m equiv kg-1] | Saluretic activity (Rattus norvegicus [12]) [m equiv kg-1] | Saluretic activity (Rattus norvegicus [13]) [m equiv kg-1] | Saluretic activity (Rattus norvegicus [14]) [m equiv kg-1] | Saluretic activity (Rattus norvegicus [15]) [m equiv kg-1] | Ratio (Rattus norvegicus [16]) | Ratio (Rattus norvegicus [17]) | Ratio (Rattus norvegicus [18])
CN1NCc2cc(Cl)c(S(N)(=O)=O)cc2C1=O | 31.3 | 22.7 | 45 | 11.8 | 5 | 6.8 | 5.98 | 9.35 | 7.82 | 10.43 | 6.2 | 4.45 | 3.15 | 5.27 | 2.55 | 1.33 | 1.74 | 1.13
NS(=O)(=O)c1cc2c(cc1Cl)CNNC2=O | 24.7 | 27 | 31 | 12.7 | 6.5 | 6.2 | 4.36 | 12.48 | 5.63 | 10.91 | 8.32 | 6.55 | 4.16 | 3.45 | 2.18 | 1.94 | 3 | 1.27
NS(=O)(=O)c1cc2c(cc1Cl)CNN(Cc1ccccc1)C2=O | – | – | – | 13.2 | 6.6 | 6.6 | 5.7 | 13.69 | 6.79 | 12.6 | 8.69 | 6.9 | 5 | 4.18 | 2.61 | 1.86 | 2.65 | 1.36
Cn1ncc2cc(S(N)(=O)=O)c(Cl)cc2c1=O | 29.7 | 19.3 | 47 | 4.8 | 2.2 | 2.6 | 5.26 | 7.22 | 5.16 | 7.84 | 2.22 | 2.58 | 5 | 3.92 | 1.24 | 1.52 | 2.1 | 1.34
Cn1ncc2cc(Cl)c(S(N)(=O)=O)cc2c1=O | 31.7 | 26.3 | 47.7 | 8.8 | 6.1 | 2.7 | 2.4 | 9.57 | 4.76 | 11.1 | 7.27 | 8.7 | 2.3 | 2.09 | 2.67 | 2.33 | 3.27 | 1.15
CN1NCc2cc(S(N)(=O)=O)c(Cl)cc2C1=O | – | – | – | 6.1 | 2.7 | 3.4 | 4.94 | 8.05 | 4.35 | 7.35 | 2.76 | 2.41 | 5.29 | 3 | 1.35 | 1.69 | 1.78 | 1.64
NS(=O)(=O)c1cc2c(cc1Cl)CNN(Cc1ccco1)C2=O | 25.3 | 23 | 31.3 | 10.5 | 6.7 | 3.8 | 3.09 | 11.43 | 5.75 | 9.83 | 8.45 | 6.74 | 2.98 | 3.37 | 2.38 | 1.71 | 2.83 | 0.92
NS(=O)(=O)c1cc2c(cc1Cl)C(=O)N(c1cccc(C(F)(F)F)c1)NC2 | – | – | – | 6.1 | 1.6 | 4.5 | 5.6 | 8.73 | 4.53 | 6.86 | 2.07 | 1.26 | 6.66 | 3.84 | 0.69 | 1.51 | 1.82 | 1.46
NS(=O)(=O)c1cc2c(cc1Cl)C(=O)NNC2 | 34.7 | 47.7 | 51 | 6.6 | 2.9 | 3.7 | 5.84 | 9.77 | 5.52 | 9.07 | 3.49 | 3.23 | 6.28 | 3.94 | 1.58 | 1.64 | 2.04 | 1.48
NS(=O)(=O)c1cc2c(cc1Cl)CNN(c1cccc(C(F)(F)F)c1)C2=O | – | – | – | 11.6 | 4.9 | 6.7 | 4.9 | 12.6 | 5.41 | 11.07 | 7.91 | 6.17 | 4.69 | 3.42 | 1.99 | 2.05 | 3.1 | 1.43
NS(=O)(=O)c1cc2cnn(-c3cccc(C(F)(F)F)c3)c(=O)c2cc1Cl | 35.6 | 27.7 | 54 | 4.9 | 0.9 | 4 | – | – | 5.16 | 7.41 | – | 0.82 | – | 4.67 | 0.49 | 1.44 | 1.66 | 1.41
NS(=O)(=O)c1cc2c(cc1Cl)N=CNS2(=O)=O [CHLOROTHIAZIDE] | – | – | – | 11.9 | 7.2 | 4.7 | 5.03 | 13.55 | 7.89 | 12.77 | 8.8 | 7.74 | 4.75 | 4.14 | 3.75 | 1.62 | 2.06 | 1.21
NNc1nncc2ccccc12 [HYDRALAZINE] | 72.4 | 35.3 | 75.1 | – | – | – | – | – | – | – | – | – | – | – | – | – | – | –
NS(=O)(=O)c1cc2c(cc1Cl)NCNS2(=O)=O [HYDROCHLOROTHIAZIDE] | 28.6 | 18 | 36.7 | – | – | – | – | – | – | – | – | – | – | – | – | – | – | –
